From ChEMBL document CHEMBL5724801, “EUbOPEN Chemogenomics Library - Multiplex” (2024)
Several values for one entry are separate records, joined by “and”; a condition that tells them apart may be missing. Identical values can stand only once.

System: Fibroblast
Assay: Multiplex assay against human fibroblast
Type: toxicity, cell-based
Outline: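 Live cells carried four stains from seeding: Hoechst33342, BioTracker Green Microtubule Cytoskeleton Dye, MitoTracker Red and Annexin V Alexa Fluor 680. They were imaged on a CQ1 microscope at 37°C and 5% CO2 after compound addition. Using CellPathfinder machine-learning gating, cells were split into Hoechst high-intensity objects or normal cells, normal cells into healthy, pyknosed or fragmented nuclei, and pyknosed cells into mitotic or apoptotic; tubulin, mitochondrial-mass and membrane-permeability phenotypes are per cents of healthy-nucleus cells.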

[1] = 12 h, 1 µM, compound concentration 1 uM
[2] = 12 h, 10 µM, compound concentration 10 uM
[3] = 24 h, 1 µM, compound concentration 1 uM
[4] = 24 h, 10 µM, compound concentration 10 uM
[5] = 48 h, 1 µM, compound concentration 1 uM
[6] = 48 h, 10 µM, compound concentration 10 uM

Q: What does the source list for `Cc1onc(-c2ccccc2Cl)c1C(=O)N(C)c1ccc(Cl)cc1`?
A: Population Apoptotic (%) [1]: 60% and 35%; Population Fragmented Nuclei (%) [1]: 17% and 22%; Population Healthy Nuclei (%) [1]: 68% and 50%; Population Hoechst High Intensity Objects (%) [1]: 7% and 9%; Population Membrane Permeable-Phenotype (%) [1]: 0% and 6%; Population Mitochondria Different-Phenotype (%) [1]: 7% and 8%; Population Mitotic Cells (%) [1]: 39% and 65%; Population Normal (%) [1]: 92% and 90%; Population Pyknosed Nuclei (%) [1]: 13% and 27%; Population Tubulin-Different-Phenotype (%) [1]: 23% and 63%; Total Cell Count [1]: 178 and 161; Population Apoptotic (%) [2]: 36% and 37%; Population Fragmented Nuclei (%) [2]: 16% and 24%; Population Healthy Nuclei (%) [2]: 70% and 48%; Population Hoechst High Intensity Objects (%) [2]: 2% and 3%; Population Membrane Permeable-Phenotype (%) [2]: 2% and 5%; Population Mitochondria Different-Phenotype (%) [2]: 6% and 11%; Population Mitotic Cells (%) [2]: 63% and 62%; Population Normal (%) [2]: 97% and 96%; Population Pyknosed Nuclei (%) [2]: 13% and 27%; Population Tubulin-Different-Phenotype (%) [2]: 29% and 64%; Total Cell Count [2]: 144 and 151; Population Apoptotic (%) [3]: 44% and 39%; Population Fragmented Nuclei (%) [3]: 18% and 22%; Population Healthy Nuclei (%) [3]: 65% and 54%; Population Hoechst High Intensity Objects (%) [3]: 7% and 12%; Population Membrane Permeable-Phenotype (%) [3]: 0% and 8%; Population Mitochondria Different-Phenotype (%) [3]: 1% and 4%; Population Mitotic Cells (%) [3]: 55% and 60%; Population Normal (%) [3]: 92% and 87%; Population Pyknosed Nuclei (%) [3]: 16% and 23%; Total Cell Count [3]: 178 and 182; Population Apoptotic (%) [4]: 20% and 54%; Population Fragmented Nuclei (%) [4]: 16% and 21%; Population Healthy Nuclei (%) [4]: 76% and 55%; Population Hoechst High Intensity Objects (%) [4]: 2% and 4%; Population Membrane Permeable-Phenotype (%) [4]: 1% and 6%; Population Mitochondria Different-Phenotype (%) [4]: 4% and 6%; Population Mitotic Cells (%) [4]: 80% and 45%; Population Normal (%) [4]: 97% and 95%; Population Tubulin-Different-Phenotype (%) [4]: 32% and 59%; Total Cell Count [4]: 134 and 149; Population Apoptotic (%) [5]: 76% and 48%; Population Fragmented Nuclei (%) [5]: 26% and 28%; Population Healthy Nuclei (%) [5]: 62% and 54%; Population Hoechst High Intensity Objects (%) [5]: 9% and 11%; Population Membrane Permeable-Phenotype (%) [5]: 0% and 10%; Population Mitochondria Different-Phenotype (%) [5]: 1% and 6%; Population Mitotic Cells (%) [5]: 23% and 51%; Population Normal (%) [5]: 90% and 88%; Population Pyknosed Nuclei (%) [5]: 10% and 17%; Population Tubulin-Different-Phenotype (%) [5]: 22% and 51%; Total Cell Count [5]: 185 and 188; Population Apoptotic (%) [6]: 44% and 65%; Population Fragmented Nuclei (%) [6]: 25% and 31%; Population Healthy Nuclei (%) [6]: 68% and 55%; Population Hoechst High Intensity Objects (%) [6]: 4% and 1%; Population Membrane Permeable-Phenotype (%) [6]: 0% and 8%; Population Mitochondria Different-Phenotype (%) [6]: 3% and 6%; Population Mitotic Cells (%) [6]: 55% and 35%; Population Normal (%) [6]: 95% and 98%; Population Pyknosed Nuclei (%) [6]: 6% and 12%; Population Tubulin-Different-Phenotype (%) [6]: 34% and 53%; Total Cell Count [6]: 141 and 166

Q: How did the “Population Apoptotic (%)” value [1] turn out when `CCCC(CCC)C(=O)O` [VALPROIC ACID] was run?
A: 42% and 57%

Q: And the “Population Fragmented Nuclei (%)” value [1]?
A: 13% and 20%

Q: What about the “Population Healthy Nuclei (%)” value [1] of the same compound?
A: 65% and 47%

Q: And the “Population Hoechst High Intensity Objects (%)” value [1]?
A: 3% and 8%

Q: And the “Population Membrane Permeable-Phenotype (%)” value [1]?
A: 2% and 10%

Q: And the “Population Mitotic Cells (%)” value [1]?
A: 57% and 42%

Q: What about the “Population Normal (%)” value [1] of the same compound?
A: 96% and 91%

Q: And the “Population Pyknosed Nuclei (%)” value [1]?
A: 21% and 31%

Q: What about the “Population Tubulin-Different-Phenotype (%)” value [1] of the same compound?
A: 27% and 49%

Q: And the “Population Apoptotic (%)” value [2]?
A: 30% and 43%

Q: And the “Population Fragmented Nuclei (%)” value [2]?
A: 29% and 16%

Q: And the “Population Healthy Nuclei (%)” value [2]?
A: 60% and 53%

Q: What about the “Population Hoechst High Intensity Objects (%)” value [2] of the same compound?
A: 4% and 2%

Q: What about the “Population Membrane Permeable-Phenotype (%)” value [2] of the same compound?
A: 1% and 4%

Q: What about the “Population Mitochondria Different-Phenotype (%)” value [2] of the same compound?
A: 3% and 8%

Q: And the “Population Mitotic Cells (%)” value [2]?
A: 70% and 56%

Q: And the “Population Normal (%)” value [2]?
A: 95% and 97%

Q: And the “Population Tubulin-Different-Phenotype (%)” value [2]?
A: 16% and 41%

Q: What about the “Population Apoptotic (%)” value [3] of the same compound?
A: 42% and 48%

Q: And the “Population Fragmented Nuclei (%)” value [3]?
A: 11% and 22%

Q: What about the “Population Healthy Nuclei (%)” value [3] of the same compound?
A: 69% and 53%

Q: And the “Population Hoechst High Intensity Objects (%)” value [3]?
A: 5% and 7%

Q: What about the “Population Membrane Permeable-Phenotype (%)” value [3] of the same compound?
A: 1% and 3%

Q: What about the “Population Mitochondria Different-Phenotype (%)” value [3] of the same compound?
A: 2% and 7%

Q: And the “Population Mitotic Cells (%)” value [3]?
A: 57% and 51%

Q: And the “Population Normal (%)” value [3]?
A: 95% and 92%

Q: And the “Population Pyknosed Nuclei (%)” value [3]?
A: 19% and 24%

Q: What about the “Population Tubulin-Different-Phenotype (%)” value [3] of the same compound?
A: 22% and 54%

Q: What about the “Population Apoptotic (%)” value [4] of the same compound?
A: 50% and 38%

Q: And the “Population Fragmented Nuclei (%)” value [4]?
A: 27% and 30%

Q: What about the “Population Healthy Nuclei (%)” value [4] of the same compound?
A: 66% and 46%

Q: And the “Population Hoechst High Intensity Objects (%)” value [4]?
A: 6% and 3%

Q: What about the “Population Membrane Permeable-Phenotype (%)” value [4] of the same compound?
A: 0% and 5%

Q: And the “Population Mitochondria Different-Phenotype (%)” value [4]?
A: 1% and 4%

Q: What about the “Population Mitotic Cells (%)” value [4] of the same compound?
A: 50% and 61%

Q: And the “Population Normal (%)” value [4]?
A: 93% and 96%

Q: What about the “Population Tubulin-Different-Phenotype (%)” value [4] of the same compound?
A: 21% and 41%

Q: What about the “Population Apoptotic (%)” value [5] of the same compound?
A: 55% and 48%

Q: And the “Population Fragmented Nuclei (%)” value [5]?
A: 18% and 36%

Q: And the “Population Healthy Nuclei (%)” value [5]?
A: 66% and 44%

Q: And the “Population Hoechst High Intensity Objects (%)” value [5]?
A: 7%

Q: And the “Population Membrane Permeable-Phenotype (%)” value [5]?
A: 0% and 4%

Q: And the “Population Mitochondria Different-Phenotype (%)” value [5]?
A: 1% and 7%

Q: And the “Population Mitotic Cells (%)” value [5]?
A: 44% and 51%

Q: And the “Population Normal (%)” value [5]?
A: 92%

Q: And the “Population Pyknosed Nuclei (%)” value [5]?
A: 14% and 19%

Q: And the “Population Tubulin-Different-Phenotype (%)” value [5]?
A: 19% and 55%

Q: What about the “Population Apoptotic (%)” value [6] of the same compound?
A: 60%

Q: What about the “Population Fragmented Nuclei (%)” value [6] of the same compound?
A: 30% and 33%

Q: And the “Population Healthy Nuclei (%)” value [6]?
A: 60% and 51%

Q: What about the “Population Hoechst High Intensity Objects (%)” value [6] of the same compound?
A: 1% and 5%

Q: What about the “Population Membrane Permeable-Phenotype (%)” value [6] of the same compound?
A: 0% and 6%

Q: What about the “Population Mitochondria Different-Phenotype (%)” value [6] of the same compound?
A: 1% and 5%

Q: And the “Population Mitotic Cells (%)” value [6]?
A: 40% and 39%

Q: And the “Population Normal (%)” value [6]?
A: 98% and 94%

Q: And the “Population Pyknosed Nuclei (%)” value [6]?
A: 8% and 15%

Q: What about the “Population Tubulin-Different-Phenotype (%)” value [6] of the same compound?
A: 18% and 46%
